ChEMBL document CHEMBL3813631, “Design, synthesis, and pharmacological evaluation of JDTic analogs to examine the significance of replacement of the 3-hydroxyphenyl group with pyridine or thiophene bioisosteres” (Bioorg Med Chem, 2016)
Activity calls are given as the source filed them. The rule behind the calls is not given here.

How the values were obtained:
[1] = target: Mu-type opioid receptor (Homo sapiens) (UniProt P35372); assay: Intrinsic activity at human mu opioid receptor expressed in CHO cell membrane assessed as increase in [35S]GTPgammaS binding at 10 uM after 1 hr by scintillation counting method; type: functional, cell membranes
Mu-type opioid receptor (Homo sapiens), sequence (P35372 whole entry): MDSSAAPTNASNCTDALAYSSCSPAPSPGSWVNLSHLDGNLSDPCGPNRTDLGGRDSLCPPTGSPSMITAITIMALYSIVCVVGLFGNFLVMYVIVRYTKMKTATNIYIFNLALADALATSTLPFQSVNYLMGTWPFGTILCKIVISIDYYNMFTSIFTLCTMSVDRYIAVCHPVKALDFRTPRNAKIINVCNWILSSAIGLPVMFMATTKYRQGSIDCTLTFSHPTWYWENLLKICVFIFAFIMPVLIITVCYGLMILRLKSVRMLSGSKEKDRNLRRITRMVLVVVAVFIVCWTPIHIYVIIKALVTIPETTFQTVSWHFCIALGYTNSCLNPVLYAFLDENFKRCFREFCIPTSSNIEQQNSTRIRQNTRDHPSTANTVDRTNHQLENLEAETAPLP

[2] = target: Delta-type opioid receptor (Homo sapiens) (UniProt P41143); assay: Intrinsic activity at human delta opioid receptor expressed in CHO cell membrane assessed as increase in [35S]GTPgammaS binding at 10 uM after 1 hr by scintillation counting method; type: functional, cell membranes
Delta-type opioid receptor (Homo sapiens), sequence (P41143 whole entry): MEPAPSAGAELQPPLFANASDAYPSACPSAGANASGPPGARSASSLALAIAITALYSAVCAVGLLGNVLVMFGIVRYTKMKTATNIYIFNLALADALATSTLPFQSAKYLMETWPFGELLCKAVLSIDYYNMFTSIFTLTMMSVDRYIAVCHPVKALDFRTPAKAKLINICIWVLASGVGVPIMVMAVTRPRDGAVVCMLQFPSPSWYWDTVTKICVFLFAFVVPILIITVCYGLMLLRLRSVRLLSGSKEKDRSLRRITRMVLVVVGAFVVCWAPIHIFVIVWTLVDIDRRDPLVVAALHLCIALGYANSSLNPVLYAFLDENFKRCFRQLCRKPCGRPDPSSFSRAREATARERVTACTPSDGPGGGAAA

[3] = target: Kappa-type opioid receptor (Homo sapiens) (UniProt P41145); assay: Intrinsic activity at human kappa opioid receptor expressed in CHO cell membrane assessed as increase in [35S]GTPgammaS binding at 10 uM after 1 hr by scintillation counting method; type: functional, cell membranes
Kappa-type opioid receptor (Homo sapiens), sequence (P41145 whole entry): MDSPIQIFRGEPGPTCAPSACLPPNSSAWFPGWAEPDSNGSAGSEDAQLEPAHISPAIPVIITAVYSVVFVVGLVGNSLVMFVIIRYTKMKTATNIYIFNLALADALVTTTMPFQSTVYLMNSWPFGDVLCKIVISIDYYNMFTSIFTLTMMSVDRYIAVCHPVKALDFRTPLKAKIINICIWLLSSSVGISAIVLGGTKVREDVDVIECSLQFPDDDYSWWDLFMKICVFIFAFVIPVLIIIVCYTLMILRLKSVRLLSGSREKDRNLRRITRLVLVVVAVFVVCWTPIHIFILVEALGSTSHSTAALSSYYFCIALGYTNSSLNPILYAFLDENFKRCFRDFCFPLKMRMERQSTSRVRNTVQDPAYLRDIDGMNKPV

[4] = target: Kappa-type opioid receptor (Homo sapiens) (UniProt P41145); assay: Antagonist activity at human kappa opioid receptor expressed in CHO cell membrane assessed as inhibition of U69,593-induced [35S]GTPgammaS binding after 1 hr by scintillation counting method; type: functional, cell membranes
Method in brief: (§1)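 Antagonist Ke values were obtained from [35S]GTPγS binding at each opioid receptor. Each value is the mean ± SEM of at least three independent experiments, and each experiment was run in duplicate.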

CHO [5] = assay: Selectivity ratio of Ke for human mu opioid receptor expressed in CHO cell membrane to Ke for human kappa opioid receptor expressed in CHO cell membrane; type: cell-based
CHO [6] = assay: Selectivity ratio of Ke for human delta opioid receptor expressed in CHO cell membrane to Ke for human kappa opioid receptor expressed in CHO cell membrane; type: cell-based
[7] = target: Mu-type opioid receptor (Homo sapiens) (UniProt P35372); assay: Antagonist activity at human mu opioid receptor expressed in CHO cell membrane assessed as inhibition of DAMGO-induced [35S]GTPgammaS binding after 1 hr by scintillation counting method; type: functional, cell membranes; method in brief: as §1
[8] = target: Delta-type opioid receptor (Homo sapiens) (UniProt P41143); assay: Antagonist activity at human delta opioid receptor expressed in CHO cell membrane assessed as inhibition of DPDPE-induced [35S]GTPgammaS binding after 1 hr by scintillation counting method; type: functional, cell membranes; method in brief: as §1

Row | SMILES | Intrinsic activity [1] | Intrinsic activity [2] | Intrinsic activity [3] | Ke [4] [nM] | Ke [7] [nM] | Ke [8] [nM] | Ratio Ke (CHO [5]) | Ratio Ke (CHO [6])
1 | CC(C)[C@@H](CN1CCC(C)(c2ccncc2)CC1)NC(=O)[C@H]1Cc2ccc(O)cc2CN1 | inactive | inactive | inactive | 1.75 | – | – | 88 | 1430
2 | CC(C)[C@@H](CN1CCC(C)(c2cccnc2)CC1)NC(=O)[C@H]1Cc2ccc(O)cc2CN1 | inactive | inactive | inactive | 0.18 | – | – | 273 | > 16700
3 | CC(C)[C@@H](CN1CCC(c2ccccc2)CC1)NC(=O)[C@H]1Cc2ccc(O)cc2CN1 | – | – | – | – | – | – | 77 | 5510
4 | CC(C)[C@@H](CN1CCC(c2ccsc2)CC1)NC(=O)[C@H]1Cc2ccc(O)cc2CN1 | inactive | inactive | inactive | 0.12 | 3.93 | 118 | 33 | 983

Continued, in another order:

Row | Intrinsic activity [1] | Intrinsic activity [2] | Intrinsic activity [3] | Ke [4] [nM] | Ke [7] [nM] | Ke [8] [nM] | SMILES | Ratio Ke (CHO [5]) | Ratio Ke (CHO [6])
5 | inactive | inactive | inactive | 0.51 | – | – | CC(C)[C@@H](CN1CCC(c2ccncc2)CC1)NC(=O)[C@H]1Cc2ccc(O)cc2CN1 | 112 | 1350
6 | inactive | inactive | inactive | 0.43 | – | – | CC(C)[C@@H](CN1CCC(c2ccccn2)CC1)NC(=O)[C@H]1Cc2ccc(O)cc2CN1 | 33 | 1370
7 | inactive | inactive | inactive | 0.51 | – | – | CC(C)[C@@H](CN1CCC(c2cccnc2)CC1)NC(=O)[C@H]1Cc2ccc(O)cc2CN1 | 89 | 2240
